From ChEMBL document CHEMBL1123030, “N-(Aminoalkyl)imide antineoplastic agents. Synthesis and biological activity” (J Med Chem, 1985)
Active and inactive are the calls of the source. No cut-off for these calls is given here.

Legend:
P388 [1] = test: Inhibitory activity in vivo against P388 leukemia cells in mice at a dose of 50 mg/kg upon intraperitoneal administration; format: functional, Mus musculus
Outline: (§1)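 Tumor source was ascites fluid implanted into BDF₁ mice. Tumor inoculation and drug dosing were both intraperitoneal, given once daily for 5 days (q1d × 5). Screening and data interpretation followed the general NCI protocol.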

P388 [2] = test: Inhibitory activity in vivo against P388 leukemia cells in mice at a dose of 100 mg/kg upon intraperitoneal administration; format: functional, Mus musculus; outline: as §1
L1210 [3] = test: Compound was tested for cytotoxic activity against L1210 leukemia in vitro; IA means inactive; format: functional, cell-based; conditions: Mus musculus
P388 [4] = test: Inhibitory activity in vivo against P388 leukemia cells in mice at a dose of 25 mg/kg upon intraperitoneal administration; format: functional, Mus musculus; outline: as §1
P388 [5] = test: Inhibitory activity in vivo against P388 leukemia cells in mice at a dose of 12.5 mg/kg upon intraperitoneal administration; format: functional, Mus musculus; outline: as §1
[6] = Compound was tested for cytotoxic activity against human colon adenocarcinoma in vitro; IA means Inactive
L1210 [7] = test: Compound was tested for cytotoxic activity against L1210 leukemia in vitro; IA means Inactive; format: functional, cell-based; conditions: Mus musculus
Mus musculus [8] = test: Compound was evaluated for inhibitory activity in vivo against P388 leukemia cells in mice at a dose of 15 mg/kg upon intraperitoneal administration; format: functional; outline: as §1
L1210 [9] = test: Cytotoxic activity against L1210 leukemia in vitro.; format: functional, Mus musculus
[10] = Cytotoxic activity against human colon adenocarcinoma in vitro; format: functional
Mus musculus [11] = test: Compound was evaluated for inhibitory activity in vivo against P388 leukemia cells in mice at a dose of 60 mg/kg upon intraperitoneal administration; format: functional; outline: as §1
Mus musculus [12] = test: Compound was evaluated for inhibitory activity in vivo against P388 leukemia cells in mice at a dose of 7.5 mg/kg upon intraperitoneal administration; format: functional; outline: as §1
Mus musculus [13] = test: Compound was evaluated for inhibitory activity in vivo against P388 leukemia cells in mice at a dose of 3.75 mg/kg upon intraperitoneal administration; format: functional; outline: as §1
Mus musculus [14] = test: Compound was evaluated for inhibitory activity in vivo against P388 leukemia cells in mice at a dose of 120 mg/kg upon intraperitoneal administration; format: functional; outline: as §1
Mus musculus [15] = test: Compound was evaluated for inhibitory activity in vivo against P388 leukemia cells in mice at a dose of 30 mg/kg upon intraperitoneal administration; format: functional; outline: as §1
Mus musculus [16] = test: Compound was evaluated for inhibitory activity in vivo against P388 leukemia cells in mice at a dose of 240 mg/kg upon intraperitoneal administration; format: functional; outline: as §1
Mus musculus [17] = test: Compound was evaluated for inhibitory activity in vivo against P388 leukemia cells in mice at a dose of 3.12 mg/kg upon intraperitoneal administration; format: functional; outline: as §1
Mus musculus [18] = test: Compound was evaluated for inhibitory activity in vivo against P388 leukemia cells in mice at a dose of 6.25 mg/kg upon intraperitoneal administration; format: functional; outline: as §1
Mus musculus [19] = test: Compound was evaluated for inhibitory activity in vivo against P388 leukemia cells in mice at a dose of 3.13 mg/kg upon intraperitoneal administration; format: functional; outline: as §1
Mus musculus [20] = test: Compound was evaluated for inhibitory activity in vivo against P388 leukemia cells in mice at a dose of 200 mg/kg upon intraperitoneal administration; format: functional; outline: as §1
Mus musculus [21] = test: Compound was evaluated for inhibitory activity in vivo against P388 leukemia cells in mice at a dose of 0.78 mg/kg upon intraperitoneal administration; format: functional; outline: as §1
Mus musculus [22] = test: Compound was evaluated for inhibitory activity in vivo against P388 leukemia cells in mice at a dose of 0.39 mg/kg upon intraperitoneal administration; format: functional; outline: as §1
Mus musculus [23] = test: Compound was evaluated for inhibitory activity in vivo against P388 leukemia cells in mice at a dose of 1.56 mg/kg upon intraperitoneal administration; format: functional; outline: as §1
Homo sapiens = species on record: Homo sapiens; test: Compound was tested for cytotoxic activity against human colon adenocarcinoma in vitro; format: functional
Mus musculus [24] = test: Compound was evaluated for inhibitory activity against B-16 melanoma in mice at a dose of 1.56 mg/kg upon intraperitoneal administration; format: functional
Mus musculus [25] = test: Compound was evaluated for inhibitory activity against B-16 melanoma in mice at a dose of 3.13 mg/kg upon intraperitoneal administration; format: functional
Mus musculus [26] = test: Compound was evaluated for inhibitory activity against B-16 melanoma in mice at a dose of 12.5 mg/kg upon intraperitoneal administration; format: functional
Mus musculus [27] = test: Compound was evaluated for inhibitory activity against B-16 melanoma in mice at a dose of 25 mg/kg upon intraperitoneal administration; format: functional
Mus musculus [28] = test: Compound was evaluated for inhibitory activity against B-16 melanoma in mice at a dose of 6.25 mg/kg upon intraperitoneal administration; format: functional

In the case of `Cl.O=C1c2cccc3cc([N+](=O)[O-])cc(c23)C(=O)N1CCN1CCOCC1`, the T/C (P388 [1]) is reported as 105, the T/C (P388 [2]) is reported as 183 and the Cytotoxic concentration (L1210 [3]) is reported as “inactive”.

`O=C1c2cc([N+](=O)[O-])cc3cc([N+](=O)[O-])cc(c23)C(=O)N1c1nncs1` showed a T/C (P388 [4]) of 119, a T/C (P388 [5]) of 91 and a T/C (P388 [1]) of 127. The T/C (P388 [2]) was 137, the Cytotoxic concentration [6] was “Not Active” and the Cytotoxic concentration (L1210 [7]) was “inactive”.

`CN(C)CCN1C(=O)c2cc(N)cc3cc(N)cc(c23)C1=O.Cl.Cl.Cl` showed a T/C (Mus musculus [8]) of 163, a Cytotoxic concentration (L1210 [9]) of 337 nM and a Cytotoxic concentration [10] of 677 nM. The T/C (Mus musculus [11]) was 188, the T/C (Mus musculus [12]) was 163 and the T/C (Mus musculus [13]) was 125.

Compound `O=C1c2cc([N+](=O)[O-])cc3cc([N+](=O)[O-])cc(c23)C(=O)N1CCNCCO.O=S(=O)(O)O` has a T/C (Mus musculus [14]) of 123, a Cytotoxic concentration (L1210 [9]) of 431 nM and a Cytotoxic concentration [10] of 1250 nM. It also gave a T/C (Mus musculus [15]) of 118, a T/C (Mus musculus [11]) of 123 and a T/C (Mus musculus [16]) of 132.

`CN(C)CCN1C(=O)c2ccc3c4c(ccc(c24)C1=O)C(=O)N(CCN(C)C)C3=O` showed a T/C (Mus musculus [17]) of 116 and a T/C (Mus musculus [18]) of 125.

Work on `Cl.O=C1c2cccc3cc([N+](=O)[O-])cc(c23)C(=O)N1CCN1CCCC1` yielded a T/C (P388 [5]) of 163, a T/C (Mus musculus [19]) of 135 and a Cytotoxic concentration (L1210 [9]) of 159 nM. The T/C (Mus musculus [18]) was 149.

With `COc1ccc2c3c(cccc13)C(=O)N(CCN(C)C)C2=O` the T/C (P388 [1]) was 109, the T/C (P388 [2]) was 117 and the Cytotoxic concentration (L1210 [3]) was “inactive”. For the same compound, the T/C (Mus musculus [20]) was 133.

`CCNCCN1C(=O)c2cccc3cc([N+](=O)[O-])cc(c23)C1=O.Cl` gave a T/C (P388 [4]) of 162, a T/C (P388 [5]) of 129 and a Cytotoxic concentration (L1210 [9]) of 700 nM. The T/C (Mus musculus [18]) was 123.

Compound `COc1ccc2c3c(ccc(OC)c13)C(=O)N(CCN(C)C)C2=O` has a T/C (P388 [4]) of 102, a T/C (P388 [1]) of 120 and a T/C (P388 [2]) of 118. For the same compound, the Cytotoxic concentration (L1210 [3]) was “inactive” and the T/C (Mus musculus [20]) was 123.

`CNCCN1C(=O)c2cccc3cc([N+](=O)[O-])cc(c23)C1=O.Cl` showed a T/C (P388 [5]) of 177, a T/C (Mus musculus [17]) of 129 and a Cytotoxic concentration (L1210 [9]) of 266 nM. The T/C (Mus musculus [18]) was 139.

Compound `Cl.O=C1c2cc([N+](=O)[O-])cc3cc([N+](=O)[O-])cc(c23)C(=O)N1CCN1CCCC1` has a T/C (Mus musculus [21]) of 126, a T/C (Mus musculus [17]) of 136 and a T/C (Mus musculus [22]) of 117. The Cytotoxic concentration (L1210 [9]) was 82.9 nM, the Cytotoxic concentration [10] was 172 nM and the T/C (Mus musculus [23]) was 138.

In the case of `Cl.O=C1c2cccc3cc([N+](=O)[O-])cc(c23)C(=O)N1CCN1CCNCC1`, the T/C (P388 [4]) is reported as 129, the T/C (P388 [5]) is reported as 116 and the T/C (P388 [1]) is reported as 136. The Cytotoxic concentration (L1210 [9]) was 1380 nM.

Work on `CN(C)CCN1C(=O)c2cccc3cc([N+](=O)[O-])cc(c23)C1=O.Cl` yielded a T/C (Mus musculus [17]) of 138, a Cytotoxic concentration (L1210 [9]) of 151 nM and a T/C (Mus musculus [18]) of 164. It also gave a Cytotoxic concentration (Homo sapiens) of 106 nM and a T/C (Mus musculus [23]) of 121.

In the case of `O=C1c2cccc3cc([N+](=O)[O-])cc(c23)C(=O)N1CCNCCO`, the T/C (P388 [4]) is reported as 163, the T/C (P388 [5]) is reported as 151 and the T/C (Mus musculus [24]) is reported as 112. The T/C (Mus musculus [18]) was 137, the Cytotoxic concentration (Homo sapiens) was 388 nM and the T/C (Mus musculus [25]) was 142. For the same compound, the T/C (Mus musculus [26]) was 219, the T/C (Mus musculus [27]) was 216 and the T/C (Mus musculus [28]) was 174.

For `CN(C)CCN1C(=O)c2ccc(Cl)c3c(Cl)ccc(c23)C1=O`, the T/C (P388 [4]) was 107 and the Cytotoxic concentration (L1210 [9]) was 699 nM.
